Measured values: ChEMBL document CHEMBL1122506, “Cardiac-slowing amidines containing the 3-thioindone group. Potential antianginal agents” (1983)

Legend:
Canis familiaris [1] = experiment: Change in heart rate at the above D50 dose in conscious dogs; type: functional, Canis lupus familiaris
Summary of the method: (§1)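 Triazine tachycardia in conscious dogs: carotid artery and jugular vein catheterized with heparinized saline; 18 h after surgery, triazine vasodilator U20388 12 mg/kg po; about 1 h later, dog in sling with arterial pressure and ECG monitored. Test agent infused iv at 0.8 (mg/kg)/min to 30 mg/kg total. D50 = dose giving 50% of maximal slowing in that animal; ΔHR50 = heart-rate change at D50; CS index = %ΔHR50/D50.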

Canis familiaris [2] = species: Canis familiaris; experiment: Percent decrease from initial heart rate (percent delta HR50/HR0 x 100) in dogs; type: functional, Canis lupus familiaris; summary of the method: as §1
Canis familiaris [3] = species: Canis familiaris; experiment: Relative activity (fraction of the most active compound 24) was determined; type: functional, Canis lupus familiaris
Canis familiaris [4] = experiment: Dose required to achieve 50 % of maximal cardiac slowing in triazine tachycardia test in conscious dog; type: functional, Canis lupus familiaris; summary of the method: as §1
Canis familiaris [5] = experiment: Myocardial depression rating in anesthetized, ganglion-blocked dog; Weak activity.
Canis familiaris [6] = species: Canis familiaris; experiment: Cardiac slowing index was measured for potency and efficacy; type: functional, Canis lupus familiaris; summary of the method: as §1
Canis familiaris [7] = experiment: Myocardial depression in anesthetized, ganglion-blocked dog; Moderate activity.

SMILES	Delta HR50 (Canis familiaris [1]) [beats min-1]	Delta HR50 (Canis familiaris [2]) [%]	Relative activity (Canis familiaris [3])	D50 (Canis familiaris [4]) [mg/kg]	MD (Canis familiaris [5])	CS index (Canis familiaris [6])	MD (Canis familiaris [7])
COc1ccc2[nH]cc(SCC/N=C3\CCCN3C)c2c1	-39	17.8	0.24	2.3	2	7.7	–
Cc1[nH]c2ccccc2c1SCCNC1=NCCN1C	-37	19.5	0.23	2.6	2.5	7.5	–
CN1CCC/C1=N\CCSc1cn(CC2CC2)c2ccccc12	-60	25.5	0.57	1.4	2.5	18.2	–
C=CCCn1cc(SCC/N=C2\CCCN2C)c2ccccc21	-33	16.2	0.46	1.1	–	14.7	3
C#CCn1cc(SCC/N=C2\CCCN2C)c2ccccc21	-46	21.6	0.61	1.1	2.5	19.6	–
C#CCn1cc(CC/N=C2/CCCN2C)c2ccccc21	-47	22.3	0.46	1.5	–	14.9	3
CN1CCC/C1=N/CCc1cn(Cc2ccccc2)c2ccccc12	-52	24.3	0.29	2.6	–	9.3	–
CN1CCC/C1=N\CCCCSc1c[nH]c2ccccc12	-42	20	0.31	2	–	10	3
CN1CCC/C1=N\CCSc1cn(Cc2ccccc2)c2ccccc12	–	–	–	–	–	–	3
CN1CCCN=C1NCCSc1c[nH]c2ccccc12	-38	20	0.1	6.4	–	3.1	–
CN1CCCC/C1=N\CCSc1c[nH]c2ccccc12	-51	22.4	0.23	3	2.5	7.5	–
C=C(C)Cn1cc(SCC/N=C2\CCCN2C)c2ccccc21	-42	20	0.14	4.4	2.5	4.5	–
C=CCN1CCC/C1=N\CCSc1c[nH]c2ccccc12	-22	12.4	0.55	0.7	–	17.7	–
CCc1ccc2[nH]cc(SCC/N=C3\CCCN3C)c2c1	-21	15.5	0.06	8.6	–	1.8	–
CN1CCC/C1=N/CCCSc1c[nH]c2ccccc12	-46	20.4	0.17	3.8	–	5.4	3
Cc1[nH]c2ccc(Cl)cc2c1SCC/N=C1\CCCN1C	-33	17.2	0.23	2.3	–	7.5	3

SMILES	Delta HR50 (Canis familiaris [1]) [beats min-1]	Delta HR50 (Canis familiaris [2]) [%]	Relative activity (Canis familiaris [3])	D50 (Canis familiaris [4]) [mg/kg]	MD (Canis familiaris [5])	CS index (Canis familiaris [6])	MD (Canis familiaris [7])
C#CCn1c(C)c(SCC/N=C2\CCCN2C)c2ccccc21	-20	18.5	0.11	5.5	–	3.4	–
CN1CCC/C1=N\CCSc1cn(C2C=CCCC2)c2ccccc12 (centres undefined)	-52	20.8	0.34	1.9	–	10.9	3.5
CCN1CC(CC/N=C2\CCCN2C)c2ccccc21 (centres undefined)	-45	18.4	0.17	3.3	2	5.6	–
CN1CCN=C1NCCSc1c[nH]c2ccccc12	-38	19.9	0.22	2.9	2	6.9	–
CN1CCN=C1NCCc1c[nH]c2ccccc12	-47	20.5	0.06	9.7	2	2.1	–
C=CCn1cc(SCC/N=C2\CCCN2C)c2ccccc21	-52	22.2	0.69	1	2	22.2	–
C=CCn1cc(CC/N=C2/CCCN2C)c2ccccc21	-26	14.7	0.38	1.2	–	12.2	–
CN1CCC/C1=N\CCSc1c[nH]c2ccc(Cl)cc12	-32	16.2	0.14	3.5	2	4.6	–
CC(=NCCSc1c[nH]c2ccccc12)N(C)C	-50	23	0.36	2	2	11.5	–
CN1CCC/C1=N/CCc1c[nH]c2ccccc12	-28	16	0.15	3.4	2	4.7	–
c1ccc2c(SCCNC3=NCCC3)c[nH]c2c1	-51	23	0.19	3.7	–	6.2	–
CN1CCC/C1=N\CCSc1cn(Cc2ccco2)c2ccccc12	-42	22.4	0.27	2.6	–	8.6	3.5
CN1CCC/C1=N\CCSc1cn(C2CCCC2)c2ccccc12	-40	21	0.24	2.7	–	7.8	3
c1ccc(N2CCC/C2=N\CCSc2c[nH]c3ccccc23)cc1	-40	19.2	1	0.6	2.5	32	–
CC(CSc1c[nH]c2ccccc12)/N=C1\CCCN1C (centres undefined)	-46	24	0.28	2.7	–	8.9	3.5
CN1CCCCC/C1=N\CCSc1c[nH]c2ccccc12	-38	18.5	0.04	14.1	–	1.3	–
